Active and inactive are the calls of the source. The calls are words filed in the database; no cut-off is given here.
How the values were obtained:
HEK293 [1] = test: Stimulation of EGFP-tagged rat AT1 receptor expressed in HEK cells assessed as increase in cluster density value at 5 nM under H2O2-induced oxidative stress condition by image correlation spectroscopic analysis; assay type: cell-based
In short: (§1)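 HEK cells expressing EGFP-tagged AT₁R were plated at 1.5 × 10⁵ cells per glass-bottom dish. Where stated, cells were pre-treated with H₂O₂ for 3 h. Cell surfaces were imaged before and after 5 nM monovalent Ang II (or a 5 nM total 1:1 mixture) or 2.5 nM bivalent peptide. Imaging used a 488 nm laser and a 60× oil objective. Image correlation spectroscopy gave mean fluorescence intensity, cluster density and degree of aggregation versus unstimulated baseline.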

HEK293 [2] = test: Stimulation of EGFP-tagged rat AT1 receptor expressed in HEK cells assessed as increase in degree of aggregation at 5 nM under non-oxidative condition by image correlation spectroscopic analysis; assay type: cell-based; in short: as §1
HEK293 [3] = test: Stimulation of EGFP-tagged rat AT1 receptor expressed in HEK cells assessed as increase in intracellular calcium level at 5 nM after 3 mins under H2O2-induced oxidative stress condition by fluorimetric assay; assay type: cell-based
In short: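 Before the Indo1-AM [Ca²⁺]i assay, AT₁R-HEK cells were exposed to H₂O₂ for 3 h to impose oxidative stress. They were then stimulated with 5 nM peptide, based on Ang II equivalents. Ratiometric emission at 405/490 nm (ex 338 nm) was monitored for 3 min after ligand addition. Ca²⁺ was derived by Kd-based calibration against EGTA and ionomycin ratios.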

HEK293 [4] = test: Stimulation of EGFP-tagged rat AT1 receptor expressed in HEK cells assessed as increase in mean fluorescence intensity at 5 nM under non-oxidative condition by image correlation spectroscopic analysis relative to control; assay type: cell-based; in short: as §1
HEK293 [5] = test: Stimulation of EGFP-tagged rat AT1 receptor expressed in HEK cells assessed as increase in cluster density value at 5 nM under non-oxidative condition by image correlation spectroscopic analysis relative to control; assay type: cell-based; in short: as §1
HEK293 [6] = test: Stimulation of EGFP-tagged rat AT1 receptor expressed in HEK cells assessed as increase in degree of aggregation at 5 nM under H2O2-induced oxidative stress condition by image correlation spectroscopic analysis; assay type: cell-based; in short: as §1
HEK293 [7] = test: Stimulation of EGFP-tagged rat AT1 receptor expressed in HEK cells assessed as increase in mean fluorescence intensity at 5 nM under H2O2-induced oxidative stress condition by image correlation spectroscopic analysis relative to control; assay type: cell-based; in short: as §1
HEK293 [8] = test: Stimulation of EGFP-tagged rat AT1 receptor expressed in HEK cells assessed as increase in intracellular calcium level at 10 nM after 3 mins by fluorimetric assay
HEK293 [9] = test: Stimulation of EGFP-tagged rat AT1 receptor expressed in HEK cells assessed as increase in degree of aggregation at 2.5 nM under H2O2-induced oxidative stress condition by image correlation spectroscopic analysis; assay type: cell-based; in short: as §1
HEK293 [10] = test: Stimulation of EGFP-tagged rat AT1 receptor expressed in HEK cells assessed as decrease in cluster density value at 2.5 nM under H2O2-induced oxidative stress condition by image correlation spectroscopic analysis; assay type: cell-based; in short: as §1
HEK293 [11] = test: Stimulation of EGFP-tagged rat AT1 receptor expressed in HEK cells assessed as increase in intracellular calcium level at 5 nM after 3 mins under H2O2-induced oxidative stress condition by fluorimetric assay
HEK293 [12] = test: Stimulation of EGFP-tagged rat AT1 receptor expressed in HEK cells assessed as increase in degree of aggregation at 2.5 nM under non-oxidative condition by image correlation spectroscopic analysis; assay type: cell-based; in short: as §1
HEK293 [13] = test: Stimulation of EGFP-tagged rat AT1 receptor expressed in HEK cells assessed as change in cluster density value at 2.5 nM under non-oxidative condition by image correlation spectroscopic analysis relative to control; assay type: cell-based; in short: as §1

CC[C@H](C)[C@H](NC(=O)[C@H](Cc1ccc(O)cc1)NC(=O)[C@@H](NC(=O)[C@H](CCCNC(=N)N)NC(=O)[C@@H](N)CC(=O)O)C(C)C)C(=O)N[C@@H](Cc1cnc[nH]1)C(=O)N1CCC[C@H]1C(=O)N[C@@H](Cc1ccccc1)C(=O)O
Activity (HEK293 [1]): Active | Activity (HEK293 [2]): inactive | Activity (HEK293 [3]): Active | Activity (HEK293 [4]): Active | Activity (HEK293 [5]): Active | Activity (HEK293 [6]): Active | Activity (HEK293 [7]): Active

CC[C@H](C)[C@H](NC(=O)[C@H](Cc1ccc(O)cc1)NC(=O)[C@@H](NC(=O)[C@H](CCCNC(=N)N)NC(=O)[C@H](CC(=O)O)NC(=O)CCCCCNc1c(OC)c(=O)c1=O)C(C)C)C(=O)N[C@@H](Cc1cnc[nH]1)C(=O)N1CCC[C@H]1C(=O)N[C@@H](Cc1ccccc1)C(=O)O
Activity (HEK293 [8]): Active

CC[C@H](C)[C@H](NC(=O)[C@H](Cc1ccc(O)cc1)NC(=O)[C@@H](NC(=O)[C@H](CCCNC(=N)N)NC(=O)[C@H](CC(=O)O)NC(=O)CCCCCNc1c(N[C@@H](CC(=O)O)C(=O)N[C@@H](CCCNC(=N)N)C(=O)N[C@H](C(=O)N[C@@H](Cc2ccc(O)cc2)C(=O)N[C@H](C(=O)N[C@@H](Cc2cnc[nH]2)C(=O)N2CCC[C@H]2C(=O)N[C@@H](Cc2ccccc2)C(=O)O)[C@@H](C)CC)C(C)C)c(=O)c1=O)C(C)C)C(=O)N[C@@H](Cc1cnc[nH]1)C(=O)N1CCC[C@H]1C(=O)N[C@@H](Cc1ccccc1)C(=O)O
Activity (HEK293 [9]): Active | Activity (HEK293 [10]): inactive | Activity (HEK293 [11]): Active | Activity (HEK293 [12]): Active | Activity (HEK293 [13]): inactive

From ChEMBL document CHEMBL2375226, “Bivalent angiotensin II suppresses oxidative stress-induced hyper-responsiveness of angiotensin II receptor type I” (Eur J Med Chem, 2013)
